SKKanGAS inh = blocks kanamycin growth of S. pyogenes SKKanGAS strain; BacTiter-Glo, 6 h; inhibition, % at 7.5 µM; 300,000 compounds, 1.3% hits;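 active means mean replicate score, as percent of positive control median, at least 50; inconclusive means mean below 50 but one replicate at or above 50; inactive means mean and every replicate below 50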;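 further: strain carries kanamycin resistance gene driven by streptokinase promoter and grows in 40 µg/ml kanamycin; loss of luminescence reflects streptokinase promoter inhibition or plain growth inhibition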
sPLA2-III inh = Inhibits HGIII-sPLA2 liposome hydrolysis, primary screen; AID 743126; QFRET BODIPY PC-A2 liposome hydrolysis, fluorescence; 370,000 compounds, 0.56% hits; inhibition, % at 12.2 µM; Q9NZ20;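 active means inhibition above mean plus 3 SD of compounds lying within the high and low control bounds, cut at about 19% in these data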
Calb FLC = affects C. albicans growth with fluconazole; C. albicans CaCi-2 (fluconazole-resistant clinical isolate) + fluconazole, Alamar Blue growth, 48 h; 300,000 compounds, 0.57% hits; AID 1979; growth inhibition, % (test concentration not listed);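 active means growth inhibition above about 58% in most replicates, limit read from the data, passing the limit was not always enough; inconclusive means exactly half the replicates above a set limit; inactive means most replicates below a set limit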;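 further: all wells also contain fluconazole at 8 µg/ml as a sub-toxic cotreatment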
ASAP1 GAP inh = inhibitors of human ASAP1 ArfGAP activity. AID 624377. 360,000 compounds, 0.19% hits. inhibition, % at 16.5 µM. ASAP1-stimulated ARF1 GTP hydrolysis, GDP FP detection. Q9ULH1; in the data active means inhibition above about 25%
Target sequence (Q9ULH1 325-724 limits assumed): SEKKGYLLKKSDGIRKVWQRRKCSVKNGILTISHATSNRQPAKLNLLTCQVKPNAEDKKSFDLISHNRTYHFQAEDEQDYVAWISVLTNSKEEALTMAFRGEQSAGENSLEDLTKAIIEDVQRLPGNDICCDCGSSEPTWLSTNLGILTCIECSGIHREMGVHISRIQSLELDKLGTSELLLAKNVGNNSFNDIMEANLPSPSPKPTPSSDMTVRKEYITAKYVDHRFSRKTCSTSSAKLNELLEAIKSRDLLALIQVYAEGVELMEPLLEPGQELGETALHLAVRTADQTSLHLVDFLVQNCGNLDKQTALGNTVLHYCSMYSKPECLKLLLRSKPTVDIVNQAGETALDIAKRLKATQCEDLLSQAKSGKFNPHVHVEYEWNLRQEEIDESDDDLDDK
ARFGAP1 inh = inhibitors of rat ARFGAP1; Q62848; inhibition, % at 16.5 µM; 360,000 compounds, 0.26% hits; Arfgap1-stimulated ARF1 GTP hydrolysis, GDP FP detection; AID 651572;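 active means inhibition above a per-plate limit, mean inhibition of low control wells plus 3 SD, cut at about 25% in these data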
Target sequence (Q62848 1-136 limits assumed): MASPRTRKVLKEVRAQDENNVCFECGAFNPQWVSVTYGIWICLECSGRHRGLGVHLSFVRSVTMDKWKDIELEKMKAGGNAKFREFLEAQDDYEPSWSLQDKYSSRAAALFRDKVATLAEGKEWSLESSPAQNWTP
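Material – truncated rat Arfgap1 GAP domain · Buffer or medium – HEPES-based buffer, pH 7.5 · Reagent – human ARF1(Δ1-17)-GTP substrate · Dosing – 16.5 µM single point, 1.26% DMSO · Schedule – GTP hydrolysis reaction 2 h at 25 °C · Technique – GDP detection by fluorescence polarization · Benchmarks – No-Arfgap1 wells (100%) versus DMSO full-reaction wells (0%) · Repeats – single replicate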
Of the large screens only hits and unclear results are named; the others gave an inactive call. Sampled rows, rich in hits. Any-hit rate of the full collection: about 2.3%.

COc1ccc(-c2oc3cccnc3c2C#CCO)cc1	none (no result: sPLA2-III inh, ASAP1 GAP inh, ARFGAP1 inh)
O=C(CSc1nc2ccccc2nc1N1CCCCC1)N1CCN(C(c2ccccc2)c2ccc(Cl)cc2)CC1 (centres undefined)	none (no result: SKKanGAS inh, Calb FLC, ASAP1 GAP inh, ARFGAP1 inh)
CCOC(=O)N1CCN(C(=O)c2ccc3c(c2)NC(=O)/C(=C\c2cccc(C)c2)S3)CC1	SKKanGAS inh 92.3
Cc1cc(Cl)n2c(nc3ccccc32)c1C#N	Calb FLC 94.3
CCOc1cc(C(=O)NCC(C)(C)CNC(=O)c2cc(OCC)c(OCC)c(OCC)c2)cc(OCC)c1OCC	none
COc1ccccc1C(=O)NNC(=O)C(=O)Nc1ccc(C)c(Cl)c1	SKKanGAS inh 98.1
Cc1cc(NC(=O)CCc2c[nH]c3ccccc23)ccc1Nc1cccnc1	none (no result: SKKanGAS inh, Calb FLC)
CNS(=O)(=O)/C=C/c1ccccc1CCNC(=O)OC(C)(C)C	none (no result: SKKanGAS inh, Calb FLC, ASAP1 GAP inh, ARFGAP1 inh)
Cc1c(O)cc2n(c1=O)-c1ccc(Cl)cc1C2(C)C	Calb FLC 109
CC1CC(C)CN(C(=S)Nc2ccc3nc4n(c(=O)c3c2)CCCCC4)C1 (centres undefined)	none
C=C(C)COc1ccc(-c2[nH]ncc2-c2ccc(Br)cc2)c(O)c1	SKKanGAS inh 65
S=c1nc2ccccc2c2nc(-c3ccccc3)[nH]n12	SKKanGAS inh inconclusive, Calb FLC inconclusive
COc1ccc(N2CCN(C(=O)c3cc4c(s3)CCCCC4)CC2)cc1	none (no result: SKKanGAS inh, Calb FLC)
O=C1Nc2cc(C(=O)N3CCN(c4ccccn4)CC3)ccc2S/C1=C\c1ccccc1	SKKanGAS inh 53.3
COc1ccc(C(=O)c2[nH]c(N)c(C(=O)NCCc3c[nH]c4ccccc34)c2-c2ccccc2C(F)(F)F)cc1	none (no result: SKKanGAS inh, Calb FLC)
COC(=O)[C@@]12CCCCC3=C1N(CCC3)C(=O)[C@H]2CC(=O)NCCCN1CCCC1=O	none (no result: SKKanGAS inh, Calb FLC, ASAP1 GAP inh, ARFGAP1 inh)
CN1CCN(C2=Cc3cc(Cl)ccc3Sc3cc(F)ccc32)CC1	SKKanGAS inh 90
COc1ccc(CN2C(=O)[C@@](O)(c3cccn3C)c3cc(F)ccc32)cc1	none (no result: SKKanGAS inh, Calb FLC, ASAP1 GAP inh, ARFGAP1 inh)
O=C(CSc1ccc(C(F)(F)F)cc1[N+](=O)[O-])Nc1ccccc1	ASAP1 GAP inh 31
Oc1ccc(/C=N/n2c3ccccc3c3ccccc32)cc1	SKKanGAS inh 70.9
Cc1ccc(O)c(N=NC2=C(O)CC(C)(C)CC2=O)c1	Calb FLC 85
Cc1cccc(C)c1NC(=O)Cn1nnc(-c2ccncc2)n1	none (no result: SKKanGAS inh, Calb FLC, ASAP1 GAP inh, ARFGAP1 inh)
CC(C)=CCC12Oc3cc(O)ccc3C1(O)Oc1cc3c(c(O)c1C2=O)C=CC(C)(C)O3 (centres undefined)	SKKanGAS inh 105 (no result: sPLA2-III inh, ASAP1 GAP inh, ARFGAP1 inh)
CCc1ccc(OCC(=O)NC2CCCCC2)c(Br)c1	none
CCOC(=O)[C@@]12CCCC3=C1N(CCC3)C(=O)[C@H]2CC(=O)NCCCN1CCCC1=O	none (no result: SKKanGAS inh, Calb FLC, ASAP1 GAP inh, ARFGAP1 inh)
Cc1c(N/N=C(\C#N)C(=O)c2ccc(Cl)cc2)c(=O)n(-c2ccccc2)n1C	SKKanGAS inh 99.6
CCCCC[n+]1ccn(C2=C([O-])c3ccccc3C(=O)/C2=N\S(=O)(=O)c2ccc(Cl)cc2)c1	SKKanGAS inh 73
CC(=O)c1cc(-c2ccc([N+](=O)[O-])cc2)c(=O)n2c1CCC2	none (no result: SKKanGAS inh, Calb FLC, ASAP1 GAP inh, ARFGAP1 inh)
Cc1cc(C(=O)c2ccccc2)cc(C)c1O	none (no result: SKKanGAS inh, Calb FLC)
CC(=O)CC[C@@H]1CC[C@]2(CCCN(C(=O)C3CCCC3)C2)O1	none (no result: SKKanGAS inh, Calb FLC, ASAP1 GAP inh, ARFGAP1 inh)
CC(C)CN1C(=O)C[C@]2(C(=O)N(C)c3ccc(NC(=O)C(F)(F)F)cc32)C1c1ccccc1 (some centres undefined)	none (no result: SKKanGAS inh, Calb FLC, ASAP1 GAP inh, ARFGAP1 inh)
OC1(C#Cc2c(-c3ccsc3)oc3ccc(N4CCOCC4)cc23)CCCCC1	SKKanGAS inh 50.2
O=C(Nc1ccc(C(O)(C(F)(F)F)C(F)(F)F)cc1)c1ccccc1C(F)(F)F	none (no result: SKKanGAS inh, Calb FLC, ASAP1 GAP inh, ARFGAP1 inh)
COc1ccc(/C=C/C(=O)NC(=S)N2CCN(c3ccccc3OC)CC2)cc1	SKKanGAS inh 59
O=C1C=CC(=O)N1CCNc1ncc(C(F)(F)F)cc1Cl	SKKanGAS inh 77
COc1ccc(-c2nnc(Nc3nc4c(OC)cccc4s3)o2)cc1	SKKanGAS inh 73
COc1cc2c(cc1OC)C(c1ccc(SC)cc1)CC(=O)N2 (centres undefined)	none
COc1ccc(OC)c(C2C(C(=O)c3ccccc3)=C(C)Nc3nc4ccccc4n32)c1 (centres undefined)	SKKanGAS inh 76.1
FC(F)(F)c1ccccc1N/N=C/c1cccnc1	none
COc1c2c(cc(O)c1C(C)=O)OC(C)(C)C=C2	none (no result: SKKanGAS inh, Calb FLC)
O=C(Nc1ccc(Cl)cc1)N[C@@H]1c2c(ccc3ccccc23)OC[C@@H]1CO	SKKanGAS inh 60
CC(=O)N(C(C)=O)c1ncnc2c1c(-c1ccc(Cl)cc1)nn2C(C)(C)C	none
COCCN(C(=O)CSc1nnc(-c2ccccc2F)n1C)c1c(N)n(Cc2ccccc2)c(=O)[nH]c1=O	none
CC(C)c1ccc2[nH]c(O)c(N=NC(=O)c3cccc(S(=O)(=O)N4CCCCC4)c3)c2c1	SKKanGAS inh 107
COc1ccc(N(CC(=O)Nc2ccccc2C(N)=O)S(=O)(=O)c2ccc(C)c([N+](=O)[O-])c2)cc1	Calb FLC 95
Cn1cccc1CC(=O)NNC(=S)NC(=O)c1ccc(F)cc1	SKKanGAS inh 65.0
C=CCn1c(COc2ccccc2)nnc1SCC(=O)N/N=C/c1ccc(C)cc1	none
O=C(Nc1ccc(F)c(Cl)c1)Nc1csc2ccccc12	SKKanGAS inh 95
O=C(OCCOc1ccc(Br)cc1)c1ccc(Cl)nc1	Calb FLC 110
CC/C(=N\NC(=S)Nc1cccc(C)c1)c1ccccc1	SKKanGAS inh 62
CCc1c(C)nc2cc(-c3ccc(OC)c(OC)c3)nn2c1N1CCCC1	none
CC(NC(=O)CSc1ncccn1)c1ccc(Cl)cc1Cl (centres undefined)	none
COCCN(C(=O)CSc1nnc(-c2cccc(C)c2)n1C)c1c(N)n(Cc2ccccc2)c(=O)[nH]c1=O	Calb FLC 112.7 (no result: SKKanGAS inh)

Assay outcomes from PubChem.
